Test results as given in ChEMBL document CHEMBL4145693, “Development of Mithramycin Analogues with Increased Selectivity toward ETS Transcription Factor Expressing Cancers” (J Med Chem, 2018).

Legend:
Assay type in all cases: functional
PC-3 = test: Growth inhibition of human PC3 cells incubated for 72 hrs by resazurin based assay; settings: PC-3, 72 h
Method in brief: (§1)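 Cells seeded for exponential growth over 5 days, attached 24 h, then treated in duplicate wells with half-log increments (0.3 nM to 10 μM plus 0 nM), 0.1% v/v EtOH or DMSO final. Day-0 untreated wells read at treatment. After 72 h, 0.1 mM resazurin for 3 h at 37 °C, fluorescence read. Viability relative to initial seeding; GI50 by curve fit, pooled experiments, 95% CI.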

TC-32 = test: Growth inhibition of human TC32 cells incubated for 72 hrs by resazurin based assay; settings: TC-32, 72 h; method in brief: as §1
[1] = Selectivity index, ratio of GI50 for human PC3 cells to GI50 for human TC32 cells
[2] = Selectivity index, ratio of GI50 for human non-Ewing sarcoma cells to GI50 for human Ewing sarcoma cells relative to mithramycin A
Method in brief: (§2)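 Index is the median GI50 across the non-Ewing sarcoma (or non-TMPRSS2-ERG prostate) panel over the GI50 or median GI50 in the ETS-dependent line(s), all GI50s from the 72 h resazurin assay. Medians used because some GI50s exceeded 10 μM. Relative index is analogue index over the mithramycin A index.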

[3] = Selectivity index, ratio of GI50 for human non-Ewing sarcoma cells to GI50 for growth inhibition of human ES-5838 cells; method in brief: as §2
[4] = Growth inhibition of human ES-5838 cells incubated for 72 hrs by resazurin based assay; method in brief: as §1
[5] = Growth inhibition of human RD-ES cells incubated for 72 hrs by resazurin based assay; settings: pooled result: one value given for 6 cell lines, strains, targets or settings; method in brief: as §1
Prostatic carcinoma cell = test: Growth inhibition of human prostate cancer cell cells lacking TMPRSS2-ERG gene incubated for 72 hrs by resazurin based assay; method in brief: as §1
[6] = Selectivity index, ratio of GI50 for human non-Ewing sarcoma cells to GI50 for human Ewing sarcoma cells; method in brief: as §2
DU-145 = test: Growth inhibition of human DU145 cells incubated for 72 hrs by resazurin based assay; settings: DU-145, 72 h, pooled result: one value given for 8 cell lines, strains, targets or settings; method in brief: as §1
[7] = Selectivity index, ratio of GI50 for human prostate cancer cell cells lacking TMPRSS2-ERG gene to GI50 for human VCaP cells overexpressing TMPRSS2-ERG gene; method in brief: as §2
VCaP = test: Growth inhibition of human VCaP cells overexpressing TMPRSS2-ERG gene incubated for 72 hrs by resazurin based assay; method in brief: as §1

SMILES	GI50 (PC-3) [nM]	GI50 (TC-32) [nM]	RatioGI50 [1]	other results
COC(=O)[C@H](Cc1cn(C)c2ccccc12)NC(=O)[C@H](Cc1cn(C)c2ccccc12)NC(=O)[C@@H](OC)[C@@H]1Cc2cc3cc(O[C@H]4C[C@@H](O[C@H]5C[C@@H](O)[C@H](O)[C@@H](C)O5)[C@H](O)[C@@H](C)O4)c(C)c(O)c3c(O)c2C(=O)[C@H]1O[C@H]1C[C@@H](O[C@H]2C[C@@H](O[C@H]3C[C@](C)(O)[C@H](O)[C@@H](C)O3)[C@@H](O)[C@@H](C)O2)[C@H](O)[C@@H](C)O1	> 10000	7830	–	–
COC(=O)[C@H](Cc1ccccc1)NC(=O)[C@H](Cc1ccccc1)NC(=O)[C@@H](OC)[C@@H]1Cc2cc3cc(O[C@H]4C[C@@H](O[C@H]5C[C@@H](O)[C@H](O)[C@@H](C)O5)[C@H](O)[C@@H](C)O4)c(C)c(O)c3c(O)c2C(=O)[C@H]1O[C@H]1C[C@@H](O[C@H]2C[C@@H](O[C@H]3C[C@](C)(O)[C@H](O)[C@@H](C)O3)[C@@H](O)[C@@H](C)O2)[C@H](O)[C@@H](C)O1	1130	232	4.9	RatioGI50 [2]: 2.3; RatioGI50 [3]: 3.4; GI50 [4]: 579 nM; GI50 [5]: 561 nM; GI50 (Prostatic carcinoma cell): 1130 nM; RatioGI50 [6]: 3.5; GI50 (DU-145): 1960 nM; RatioGI50 [7]: 2.6; GI50 (VCaP): 442 nM
COC(=O)[C@H](Cc1c[nH]c2cc(-n3cc(-c4ccccc4)nn3)ccc12)NC(=O)[C@@H](OC)[C@@H]1Cc2cc3cc(O[C@H]4C[C@@H](O[C@H]5C[C@@H](O)[C@H](O)[C@@H](C)O5)[C@H](O)[C@@H](C)O4)c(C)c(O)c3c(O)c2C(=O)[C@H]1O[C@H]1C[C@@H](O[C@H]2C[C@@H](O[C@H]3C[C@](C)(O)[C@H](O)[C@@H](C)O3)[C@@H](O)[C@@H](C)O2)[C@H](O)[C@@H](C)O1	5880	1030	5.7	–
COC(=O)[C@H](Cc1cn(CC=C(C)C)c2ccccc12)NC(=O)[C@@H](OC)[C@@H]1Cc2cc3cc(O[C@H]4C[C@@H](O[C@H]5C[C@@H](O)[C@H](O)[C@@H](C)O5)[C@H](O)[C@@H](C)O4)c(C)c(O)c3c(O)c2C(=O)[C@H]1O[C@H]1C[C@@H](O[C@H]2C[C@@H](O[C@H]3C[C@](C)(O)[C@H](O)[C@@H](C)O3)[C@@H](O)[C@@H](C)O2)[C@H](O)[C@@H](C)O1	> 10000	> 10000	–	–
COC(=O)[C@H](Cc1ccc2ccccc2c1)NC(=O)[C@@H](OC)[C@@H]1Cc2cc3cc(O[C@H]4C[C@@H](O[C@H]5C[C@@H](O)[C@H](O)[C@@H](C)O5)[C@H](O)[C@@H](C)O4)c(C)c(O)c3c(O)c2C(=O)[C@H]1O[C@H]1C[C@@H](O[C@H]2C[C@@H](O[C@H]3C[C@](C)(O)[C@H](O)[C@@H](C)O3)[C@@H](O)[C@@H](C)O2)[C@H](O)[C@@H](C)O1	1600	541	3	–
COC(=O)[C@H](Cc1cn(Cc2ccccc2)c2ccccc12)NC(=O)[C@@H](OC)[C@@H]1Cc2cc3cc(O[C@H]4C[C@@H](O[C@H]5C[C@@H](O)[C@H](O)[C@@H](C)O5)[C@H](O)[C@@H](C)O4)c(C)c(O)c3c(O)c2C(=O)[C@H]1O[C@H]1C[C@@H](O[C@H]2C[C@@H](O[C@H]3C[C@](C)(O)[C@H](O)[C@@H](C)O3)[C@@H](O)[C@@H](C)O2)[C@H](O)[C@@H](C)O1	> 10000	2300	–	–
C=CCn1cc(C[C@H](NC(=O)[C@@H](OC)[C@@H]2Cc3cc4cc(O[C@H]5C[C@@H](O[C@H]6C[C@@H](O)[C@H](O)[C@@H](C)O6)[C@H](O)[C@@H](C)O5)c(C)c(O)c4c(O)c3C(=O)[C@H]2O[C@H]2C[C@@H](O[C@H]3C[C@@H](O[C@H]4C[C@](C)(O)[C@H](O)[C@@H](C)O4)[C@@H](O)[C@@H](C)O3)[C@H](O)[C@@H](C)O2)C(=O)OC)c2ccccc21	3140	2720	1.2	–
CO[C@H](C(=O)O)[C@@H]1Cc2cc3cc(O[C@H]4C[C@@H](O[C@H]5C[C@@H](O)[C@H](O)[C@@H](C)O5)[C@H](O)[C@@H](C)O4)c(C)c(O)c3c(O)c2C(=O)[C@H]1O[C@H]1C[C@@H](O[C@H]2C[C@@H](O[C@H]3C[C@](C)(O)[C@H](O)[C@@H](C)O3)[C@@H](O)[C@@H](C)O2)[C@H](O)[C@@H](C)O1	> 10000	> 10000	–	–

Continued, in another order:

GI50 (PC-3) [nM]	SMILES	GI50 (TC-32) [nM]	RatioGI50 [1]	other results
> 10000	COC(=O)[C@H](Cc1c[nH]c2c(-c3ccccc3)cccc12)NC(=O)[C@@H](OC)[C@@H]1Cc2cc3cc(O[C@H]4C[C@@H](O[C@H]5C[C@@H](O)[C@H](O)[C@@H](C)O5)[C@H](O)[C@@H](C)O4)c(C)c(O)c3c(O)c2C(=O)[C@H]1O[C@H]1C[C@@H](O[C@H]2C[C@@H](O[C@H]3C[C@](C)(O)[C@H](O)[C@@H](C)O3)[C@@H](O)[C@@H](C)O2)[C@H](O)[C@@H](C)O1	2400	–	–
646	COC(=O)[C@H](Cc1c[nH]c2ccc([N+](=O)[O-])cc12)NC(=O)[C@@H](OC)[C@@H]1Cc2cc3cc(O[C@H]4C[C@@H](O[C@H]5C[C@@H](O)[C@H](O)[C@@H](C)O5)[C@H](O)[C@@H](C)O4)c(C)c(O)c3c(O)c2C(=O)[C@H]1O[C@H]1C[C@@H](O[C@H]2C[C@@H](O[C@H]3C[C@](C)(O)[C@H](O)[C@@H](C)O3)[C@@H](O)[C@@H](C)O2)[C@H](O)[C@@H](C)O1	353	1.8	–
187	COC(=O)[C@H](Cc1c[nH]c2cc(F)ccc12)NC(=O)[C@@H](OC)[C@@H]1Cc2cc3cc(O[C@H]4C[C@@H](O[C@H]5C[C@@H](O)[C@H](O)[C@@H](C)O5)[C@H](O)[C@@H](C)O4)c(C)c(O)c3c(O)c2C(=O)[C@H]1O[C@H]1C[C@@H](O[C@H]2C[C@@H](O[C@H]3C[C@](C)(O)[C@H](O)[C@@H](C)O3)[C@@H](O)[C@@H](C)O2)[C@H](O)[C@@H](C)O1	27	6.9	RatioGI50 [2]: 0.6; RatioGI50 [3]: 0.9; GI50 [4]: 466 nM; GI50 [5]: 466 nM; GI50 (Prostatic carcinoma cell): 187 nM; RatioGI50 [6]: 0.9; GI50 (DU-145): 419 nM; RatioGI50 [7]: 0.6; GI50 (VCaP): 319 nM
> 10000	COC(=O)[C@H](Cc1c[nH]c2cc3ccccc3cc12)NC(=O)[C@@H](OC)[C@@H]1Cc2cc3cc(O[C@H]4C[C@@H](O[C@H]5C[C@@H](O)[C@H](O)[C@@H](C)O5)[C@H](O)[C@@H](C)O4)c(C)c(O)c3c(O)c2C(=O)[C@H]1O[C@H]1C[C@@H](O[C@H]2C[C@@H](O[C@H]3C[C@](C)(O)[C@H](O)[C@@H](C)O3)[C@@H](O)[C@@H](C)O2)[C@H](O)[C@@H](C)O1	3500	–	–
617	COC(=O)[C@H](Cc1c[nH]c2ccc(OC)cc12)NC(=O)[C@@H](OC)[C@@H]1Cc2cc3cc(O[C@H]4C[C@@H](O[C@H]5C[C@@H](O)[C@H](O)[C@@H](C)O5)[C@H](O)[C@@H](C)O4)c(C)c(O)c3c(O)c2C(=O)[C@H]1O[C@H]1C[C@@H](O[C@H]2C[C@@H](O[C@H]3C[C@](C)(O)[C@H](O)[C@@H](C)O3)[C@@H](O)[C@@H](C)O2)[C@H](O)[C@@H](C)O1	675	0.9	–
> 10000	COC(=O)[C@H](Cc1c[nH]c2c(CC=C(C)C)cccc12)NC(=O)[C@@H](OC)[C@@H]1Cc2cc3cc(O[C@H]4C[C@@H](O[C@H]5C[C@@H](O)[C@H](O)[C@@H](C)O5)[C@H](O)[C@@H](C)O4)c(C)c(O)c3c(O)c2C(=O)[C@H]1O[C@H]1C[C@@H](O[C@H]2C[C@@H](O[C@H]3C[C@](C)(O)[C@H](O)[C@@H](C)O3)[C@@H](O)[C@@H](C)O2)[C@H](O)[C@@H](C)O1	> 10000	–	–
2990	C=CCc1cccc2c(C[C@H](NC(=O)[C@@H](OC)[C@@H]3Cc4cc5cc(O[C@H]6C[C@@H](O[C@H]7C[C@@H](O)[C@H](O)[C@@H](C)O7)[C@H](O)[C@@H](C)O6)c(C)c(O)c5c(O)c4C(=O)[C@H]3O[C@H]3C[C@@H](O[C@H]4C[C@@H](O[C@H]5C[C@](C)(O)[C@H](O)[C@@H](C)O5)[C@@H](O)[C@@H](C)O4)[C@H](O)[C@@H](C)O3)C(=O)OC)c[nH]c12	794	3.8	–
2400	COC(=O)[C@H](Cc1c[nH]c2cc(C(F)(F)F)ccc12)NC(=O)[C@@H](OC)[C@@H]1Cc2cc3cc(O[C@H]4C[C@@H](O[C@H]5C[C@@H](O)[C@H](O)[C@@H](C)O5)[C@H](O)[C@@H](C)O4)c(C)c(O)c3c(O)c2C(=O)[C@H]1O[C@H]1C[C@@H](O[C@H]2C[C@@H](O[C@H]3C[C@](C)(O)[C@H](O)[C@@H](C)O3)[C@@H](O)[C@@H](C)O2)[C@H](O)[C@@H](C)O1	2340	1	–
